Screening data (PubChem BioAssay)
Only some compounds are listed: those with a hit (about 3.8% of all), similar ones and a draw of the others.
KCNK3 inh = human KCNK3 channel inhibition, primary screen. CHO-KCNK3 thallium flux, FluxOR fluorescence; active compounds read low. AID 602410. B-score at 10 µM. actives 0.84% (n = 340,000);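 active = B-score under library mean minus 4 SD, starting fluorescence ratio at most library mean plus 5 SD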;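 note: more negative B-score means stronger inhibition of thallium flux through KCNK3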
hERG rescue = compounds protecting human hERG from proarrhythmic drug block; Q12809; activation (rescue from dofetilide block), less the hit threshold, % at 10 µM; actives 0.51% (n = 310,000); CHO-hERG, FluxOR thallium flux, dofetilide IC70 present;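 active = activation above the mean of controls blocked by dofetilide plus 5 SD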;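 note: thallium influx through hERG after potassium depolarization seen as dye fluorescence rise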
KCNK9 inh = human KCNK9 channel inhibition; HEK293 KCNK9, FluxOR thallium flux fluorescence; active compounds read low; B-score at 10 µM; actives 1.2% (n = 310,000); Q9NPC2;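 active = ratio B-score over 3 SD below the library mean, with starting fluorescence within 5 SD of its mean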;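 note: negative B-score means less thallium flux so channel inhibition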
KCNQ1 pot = potentiates or activates the human KCNQ1 potassium channel; actives 0.35% (n = 310,000); P51787; CHO-K1 KCNQ1, thallium flux FluxOR fluorescence; active compounds read high; B-score at 10 µM;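 active = fluorescence ratio B-score, a plate-corrected score, at least three library SD, with initial intensity B-score within 5 SD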
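Schedule – 37 °C overnight plating, 90-min dark dye load, 20-min compound pretreatment · System – stable KCNQ1 CHO-K1 line · Probe or stimulus – thallium- and potassium-containing depolarizing buffer · Measured by – kinetic FluxOR fluorescence, 10 s baseline plus 110 s post-stimulus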
Kir21 block = Kir2.1 (mouse) channel inhibition; HEK293-Kir2.1, FluxOR thallium flux fluorescence; active compounds read low; B-score at 10 µM; actives 0.85% (n = 310,000); AID 1672;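 active = fluorescence ratio B-score at or below minus 3 SD of library scores, with starting-brightness B-score within 2 SD, cut at about -4.2 in these data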;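 note: channel flux triggered by added potassium and thallium sulfate stimulus; B-score of peak minus minimum fluorescence over baseline after thallium stimulus; more negative B-score means stronger Kir2.1 block with less thallium influx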
Target sequence (P35561 whole entry, looked up): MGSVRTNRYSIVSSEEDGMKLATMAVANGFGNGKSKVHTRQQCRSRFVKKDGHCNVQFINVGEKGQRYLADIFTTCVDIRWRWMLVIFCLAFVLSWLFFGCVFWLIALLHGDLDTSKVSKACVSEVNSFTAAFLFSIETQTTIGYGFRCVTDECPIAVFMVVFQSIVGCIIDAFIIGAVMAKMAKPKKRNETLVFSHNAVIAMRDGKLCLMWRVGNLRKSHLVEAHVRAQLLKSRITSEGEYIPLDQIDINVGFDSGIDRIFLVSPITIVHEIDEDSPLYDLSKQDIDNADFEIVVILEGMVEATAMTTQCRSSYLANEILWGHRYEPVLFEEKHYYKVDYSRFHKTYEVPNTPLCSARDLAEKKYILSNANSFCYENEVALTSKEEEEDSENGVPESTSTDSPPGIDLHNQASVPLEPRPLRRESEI
KCNQ1 block = inhibitors of human KCNQ1 potassium channel | P51787 | CHO-K1 KCNQ1, FluxOR thallium flux fluorescence; active compounds read high | B-score at 10 µM | actives 1.3% (n = 310,000);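 active = compounds whose thallium flux B-score, printed positive for inhibition, exceeds three library SD while starting fluorescence stays within three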;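 note: channel opened by potassium depolarization with thallium stimulus after 20 min compound exposure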
Of the large screens only hits and unclear results are named; the others gave an inactive call.

CNC(=O)c1c(NC(=O)c2ccc(S(=O)(=O)N(C)c3ccccc3)cc2)sc2c1CCN(C(C)C)C2	KCNK9 inh -8.1 (no result: KCNK3 inh)
CC(C)Cc1cc(CNC(=O)C2CCC(=O)N(CCc3cccc(F)c3)C2)on1 (configuration not stated)	none
Cc1nc2ccccc2c2c1C(=O)N(C)C2=O	hERG rescue 5.7
CCCSC1=C(C#N)C(c2cccs2)C(C(=O)Nc2ccccc2)=C(C)N1 (configuration not stated)	KCNQ1 block 12
O=C(CSc1nnc(Cc2ccccc2)o1)Nc1ccc(N2CCOCC2)cc1	none (no result: hERG rescue, KCNK9 inh, KCNQ1 pot, Kir21 block, KCNQ1 block)
CCc1ccc(NC(=O)C(=O)N/N=C(\C)CC(=O)NCc2ccc(Cl)cc2)cc1	none
C[C@H](CO)N1C[C@H](C)[C@@H](CN(C)Cc2ccccc2)Oc2c(NC(=O)C3CC3)cccc2C1=O	none (no result: hERG rescue, KCNK9 inh, KCNQ1 pot, Kir21 block, KCNQ1 block)
NC(=S)NN=C1c2ccccc2-c2ccccc21	none
O=C(NC(=S)Nc1cccc(C(F)(F)F)c1)c1csnn1	hERG rescue 54, KCNQ1 pot 63
CCC(=O)N(CCC(c1ccccc1)c1ccco1)Cc1cccs1 (configuration not stated)	KCNK9 inh -14, Kir21 block -7.4
CCCCCCC(=O)N/N=C(\C)Cc1ccccc1	none
O=C(NCCN1CCN(c2cccc(Cl)c2)CC1)Nc1ccccc1	none
O=[N+]([O-])c1ccc(F)cc1OCc1cccc(S(=O)(=O)N2CCOCC2)c1	none
Nc1c(Cl)nc(-c2ccccc2)nc1Cl	none
CCCOc1ccc(S(=O)(=O)NCCN2CCOCC2)c2ccccc12	Kir21 block -4.36
COc1ccc(CN2CCN(CC(O)Cn3c4ccccc4c4ccccc43)CC2)cc1 (configuration not stated)	Kir21 block -4.42
Cc1cc(/C=C2\SC(=S)N(C)C2=O)c(C)n1-c1cccc(O)c1	KCNK9 inh -6.8
O=C(NCC1(c2ccccc2)CCCC1)c1ccccc1Br	Kir21 block -5.3
CC1(C)CC(=O)C2=C(C1)Nc1ccccc1S2	none
COC(=O)[C@@H](c1ccccc1)N(C)S(=O)(=O)c1cccc(S(=O)(=O)N(C)[C@@H](C(=O)OC)c2ccccc2)c1	KCNK9 inh -7.05
Cc1cc(S(=O)(=O)N2CCOCC2)ccc1OCC(=O)NCc1ccco1	hERG rescue 6.7
Cc1ccc(N=Nc2ccc(O)c3ncccc23)cc1	hERG rescue 19.8, KCNQ1 pot 16
O=C(NCC(=O)N1CCN(C(c2ccccc2)c2ccccc2)CC1)c1ccc(Br)o1	none
CN(Cc1ccccc1)S(=O)(=O)c1ccc(NC(=O)c2ccccc2C(=O)O)cc1	none
COc1cccc(N2CCN(c3ncnc4c3[nH]c3ccc(F)cc34)CC2C)c1 (configuration not stated)	KCNK3 inh -13.3, KCNQ1 block 13
COc1cc(CNCc2ccccn2)ccc1OCc1cccc(Cl)c1	Kir21 block -7.61
O=C(COC(=O)COc1ccccc1)NC1CCCC1	none (no result: hERG rescue, KCNK9 inh, KCNQ1 pot, Kir21 block, KCNQ1 block)
CC(C)NCCCCOc1ccccc1-c1ccccc1	Kir21 block -5.6 (no result: KCNK3 inh)
Cc1cc(C)n(-c2nnc(C)n2/N=C/c2ccc(O)cc2)n1	none
COCCn1c(SCc2nc3ccccc3c(=O)[nH]2)nc2ccccc2c1=O	none
CN(Cc1ccccc1N1CCCC1)C(=O)c1cc2cc(Cl)ccc2o1	KCNK3 inh -9.5 (no result: hERG rescue, KCNK9 inh, KCNQ1 pot, Kir21 block, KCNQ1 block)
CC(=O)c1ccc(NC(=O)Nc2ccc([N+](=O)[O-])cc2)cc1	KCNQ1 block 7
Cn1cccc1/C=N/n1c(-c2ccccc2)n[nH]c1=S	none
Cc1ccc(C)c(NS(=O)(=O)c2cc(C(=O)NCc3ccccn3)ccc2C)c1	none
CC1=NOC(=O)/C1=C\c1ccc(-c2ccccc2Br)o1	none
CC(=O)N1C(C(=O)O)Cc2c([nH]c3ccccc23)C1C (configuration not stated)	none
O=C(Nc1ccccc1)c1ccc(-c2ccc(Br)cc2)o1	none
O=S(=O)(Nc1ccc(S(=O)(=O)Nc2ncccn2)cc1)c1ccc(Cl)cc1	none
COc1ccc(N(Cc2cc3ccccc3[nH]c2=O)S(=O)(=O)c2ccc(OC)cc2)cc1	KCNK9 inh -7.2
CCOC(=O)Cc1csc(NC(=O)COc2ccc(N(C)S(=O)(=O)c3ccc(C)cc3)cc2)n1	KCNK9 inh -6.8
Cc1ccc(-n2c(SCc3cn4ccsc4n3)nc3ccccc3c2=O)cc1	KCNQ1 block 7
O=C(Nc1cccc(Cl)c1)NC1CCN(C2CCCCC2)C1 (configuration not stated)	none
COc1cc(/C=N/NS(=O)(=O)c2ccc(C)c([N+](=O)[O-])c2)ccc1O	none
O=C(c1ccccc1O)N1N=C(c2ccccc2)CC1(O)C(F)(F)F (configuration not stated)	KCNQ1 block 6
CC(NCc1ccc(-c2ccccc2)cc1)C(O)c1ccccc1 (configuration not stated)	Kir21 block -14
Cc1ccc2ccc[n+](Cc3ccccc3)c2c1	none
Cc1coc2c(C)c3oc(=O)c(CCC(=O)N(C)CC(=O)O)c(C)c3cc12	none
COC1CCCN(C(=O)c2cccc(OC3CCN(S(C)(=O)=O)CC3)c2)C1 (configuration not stated)	none
COC(=O)c1ccc(Cl)c(NC(=O)CN(c2ccc3c(c2)OCO3)S(C)(=O)=O)c1	none
CCCC[n+]1c(C)sc2cc(OC)ccc21	none
CC(C)[C@H](NC(=O)[C@@H]1Cc2c([nH]c3ccccc23)C2c3ccccc3C(=O)N21)C(=O)NCC1CCCO1 (some centres not stated)	none
COc1ccccc1/C=C/C=C1\Oc2c(ccc(O)c2CN2CCN(CCO)CC2)C1=O	KCNK9 inh -6.83, KCNQ1 block 6
O=C1CCN2C=Nc3cccc4ccc1c2c34	KCNQ1 block 25
Cc1ccc(S(=O)(=O)N2CCOCC2)cc1NC(=O)CNc1ccccc1N1CCCC1=O	none (no result: hERG rescue, KCNK9 inh, KCNQ1 pot, Kir21 block, KCNQ1 block)
O=C(CN1CCN(S(=O)(=O)N2CCOCC2)CC1)Nc1ccc(Cl)c(Cl)c1	none
COc1ccccc1NC(=O)CSC1=NC(=O)C(Cc2ccccc2)C(=O)N1 (configuration not stated)	none
Clc1ccc(CSc2nnc(CNc3cccc(Cl)c3)o2)cc1	KCNQ1 block 6
COc1cc(F)ccc1S(=O)(=O)n1c(C)nc2ccccc21	Kir21 block -6.5
Cc1nnc(N/N=C/c2cc([N+](=O)[O-])c(N3CCC(C)CC3)cc2N2CCC(C)CC2)n1N	KCNQ1 block 10
COc1ccc(C[C@H]2CN3C(=NC[C@H]3Cc3ccccc3)N2CCNC(=O)c2ccc(C)c(Br)c2)cc1	Kir21 block -7.35, KCNQ1 block 7
CC1CCCC(NC(=O)COC(=O)c2ccc(Cl)nc2)C1C (configuration not stated)	none (no result: hERG rescue, KCNK9 inh, KCNQ1 pot, Kir21 block, KCNQ1 block)
